{"source": "the RNAGym collection of RNA variant scans (doi:10.1038/s41586-018-0170-7)", "parents": {"B1": {"name": "tRNA (parent)", "chain": "GUUCCGUUGGCGUAAUGGUAACGCGUCUCCCUCCUAAGGAGAAGACUGCGGGUUCGAGUCCCGUACGGAACG"}}, "data": [{"variants_of": "B1", "assay": "yeast fitness, log relative to wild type (ln ratio); higher = fitter; tRNA-Arg(CCU), competitive growth, 37 C, 1 M NaCl", "outline": "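In BY4742 missing the chromosomal gene, a combinatorial tRNA-Arg(CCU) variant library was maintained on a HIS3 centromeric plasmid. Selection ran ~6.5 generations (~26.5 h) in SC-HIS 1M NaCl at 37 °C, following 4 generations in SC-HIS at 30 °C, with three outputs per input and variant counts by 125 bp paired-end Illumina sequencing. Fitness is the natural log of a genotype's generations relative to the wild type's, with generations taken as inverse-variance-weighted, OD-scaled log2 output/input frequency.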", "values": [{"variant": "G6U A43C A70G", "yeast fitness (ln)": -0.296}, {"variant": "G6U C46U C66A", "yeast fitness (ln)": 0.00404}, {"variant": "G1A A43C C46U A70G C71U", "yeast fitness (ln)": -0.032}, {"variant": "G1A U2G G6U A69G C71U", "yeast fitness (ln)": -0.224}, {"variant": "U2C G6A A43C C46U C66U A69G A70U C71U", "yeast fitness (ln)": -0.319}, {"variant": "U2G G6U C27U A43C A70U C71U", "yeast fitness (ln)": -0.324}, {"variant": "U2C G6A C27U C46U C66A A70U C71U", "yeast fitness (ln)": -0.172}, {"variant": "G1A G6A C27U A43C C46U C66U", "yeast fitness (ln)": -0.131}, {"variant": "G1A U2G C27U A69G A70G C71U", "yeast fitness (ln)": -0.241}, {"variant": "U2G C27U A43C A70G", "yeast fitness (ln)": -0.178}, {"variant": "U2C G6U C27U A43C C66U A69G C71U", "yeast fitness (ln)": -0.522}, {"variant": "U2G C27U C71U", "yeast fitness (ln)": -0.0721}, {"variant": "U2C G6U A70U", "yeast fitness (ln)": -0.0726}, {"variant": "U2G A43C C46U C66U C71U", "yeast fitness (ln)": -0.2}, {"variant": "U2C G6A C27U C66U A70U C71U", "yeast fitness (ln)": -0.212}, {"variant": "G6U C46U C66A A70G", "yeast fitness (ln)": -0.00887}, {"variant": "U2C G6U C27U C46U C66U A70G", "yeast fitness (ln)": -0.0763}, {"variant": "C27U A43C C46U A70G", "yeast fitness (ln)": -0.0288}, {"variant": "G1A U2C G6A A43C C46U", "yeast fitness (ln)": 0.0217}, {"variant": "G1A U2C G6A C46U C66A A70U C71U", "yeast fitness (ln)": -0.102}, {"variant": "U2G C46U C66U A70G C71U", "yeast fitness (ln)": -0.115}, {"variant": "G1A U2G G6U C27U C46U A70G C71U", "yeast fitness (ln)": -0.368}, {"variant": "G1A U2C C46U C66U A70U C71U", "yeast fitness (ln)": -0.175}, {"variant": "U2C C27U A69G A70G", "yeast fitness (ln)": -0.0516}, {"variant": "U2G C27U A70U", "yeast fitness (ln)": -0.0184}, {"variant": "U2C G6U C27U A43C C46U C66A A70G C71U", "yeast fitness (ln)": -0.0138}, {"variant": "G1A U2G G6A C27U A43C C46U C66U A69G A70G C71U", "yeast fitness (ln)": -0.433}, {"variant": "G6U C27U A70G", "yeast fitness (ln)": -0.302}, {"variant": "U2G G6U A43C C46U", "yeast fitness (ln)": -0.106}, {"variant": "U2C C27U A43C C46U C66U", "yeast fitness (ln)": -0.0652}, {"variant": "G1A A43C C46U C66A A69G A70U", "yeast fitness (ln)": -0.113}, {"variant": "G1A U2G G6U A43C C46U C66U A69G A70U", "yeast fitness (ln)": -0.299}, {"variant": "U2G A69G A70G C71U", "yeast fitness (ln)": -0.191}, {"variant": "G6U C46U C66A A70U C71U", "yeast fitness (ln)": -0.394}, {"variant": "U2C G6U A43C A69G A70U C71U", "yeast fitness (ln)": -0.4}, {"variant": "G6A C27U A43C C46U C66A A70G", "yeast fitness (ln)": -0.191}, {"variant": "U2C G6U C27U A43C C71U", "yeast fitness (ln)": -0.23}, {"variant": "C27U C46U C66A A69G A70G C71U", "yeast fitness (ln)": -0.156}, {"variant": "G1A U2G A43C A69G A70U", "yeast fitness (ln)": -0.159}, {"variant": "G1A U2G C27U C46U A69G A70U C71U", "yeast fitness (ln)": -0.18}, {"variant": "U2G C27U A43C", "yeast fitness (ln)": -0.0611}, {"variant": "G1A U2G G6U C46U C66U A70U C71U", "yeast fitness (ln)": -0.722}, {"variant": "G1A U2G C66A A70U C71U", "yeast fitness (ln)": -0.146}, {"variant": "G1A U2G A43C C46U C66A", "yeast fitness (ln)": -0.156}, {"variant": "C46U A69G A70U C71U", "yeast fitness (ln)": -0.138}, {"variant": "G1A U2G G6U C27U A43C C46U C66U A70G", "yeast fitness (ln)": -0.564}, {"variant": "G1A G6A A43C A69G A70U C71U", "yeast fitness (ln)": -0.503}, {"variant": "G6A C27U A43C C46U A70U C71U", "yeast fitness (ln)": -0.239}, {"variant": "G1A C46U C71U", "yeast fitness (ln)": -0.01}, {"variant": "U2C G6A C27U A43C", "yeast fitness (ln)": -0.0322}, {"variant": "G1A U2C G6U C27U C46U C66A A69G A70U", "yeast fitness (ln)": -0.116}, {"variant": "U2G A43C C66A A69G A70U", "yeast fitness (ln)": -0.231}, {"variant": "G1A U2G G6U C27U A70G", "yeast fitness (ln)": -0.274}, {"variant": "U2C G6A A43C C46U A69G A70U", "yeast fitness (ln)": -0.0634}, {"variant": "U2G G6A C46U C66U A69G C71U", "yeast fitness (ln)": -0.155}, {"variant": "U2C G6A C27U C66A A70G C71U", "yeast fitness (ln)": -0.106}, {"variant": "U2G A43C A70G C71U", "yeast fitness (ln)": -0.123}, {"variant": "G6A A69G A70G", "yeast fitness (ln)": -0.0849}, {"variant": "U2G G6U C46U", "yeast fitness (ln)": -0.0208}, {"variant": "G6A C66U A70U", "yeast fitness (ln)": -0.0184}, {"variant": "G1A U2G C27U A43C C46U C66U A69G A70U C71U", "yeast fitness (ln)": -0.5}, {"variant": "G1A G6A A43C C46U", "yeast fitness (ln)": -0.0957}, {"variant": "G6A A43C", "yeast fitness (ln)": -0.0714}, {"variant": "U2G G6A C27U A69G A70G C71U", "yeast fitness (ln)": -0.245}, {"variant": "U2G G6U C71U", "yeast fitness (ln)": -0.173}, {"variant": "U2C A43C C46U A70G C71U", "yeast fitness (ln)": 0.00238}, {"variant": "G1A U2G G6U C27U C46U C66U C71U", "yeast fitness (ln)": -0.285}, {"variant": "C27U A43C C46U A69G", "yeast fitness (ln)": -0.0156}, {"variant": "G1A G6U C27U A69G A70G C71U", "yeast fitness (ln)": -0.376}, {"variant": "G1A U2G C27U A43C C66A A70G C71U", "yeast fitness (ln)": -0.317}, {"variant": "U2G G6U C27U A43C C66U A70G C71U", "yeast fitness (ln)": -0.316}, {"variant": "G1A U2G G6U C46U C66A A70U", "yeast fitness (ln)": -0.234}, {"variant": "U2C G6U C27U C46U C66U", "yeast fitness (ln)": -0.183}, {"variant": "C66A A70U C71U", "yeast fitness (ln)": -0.0544}, {"variant": "U2G G6A C27U A43C C46U C66A", "yeast fitness (ln)": -0.189}, {"variant": "A70G C71U", "yeast fitness (ln)": -0.0739}, {"variant": "G1A G6A C27U C46U C66U A69G A70U", "yeast fitness (ln)": -0.468}, {"variant": "U2C G6U A43C A70U", "yeast fitness (ln)": -0.118}, {"variant": "G6A C27U A43C C46U A69G A70G", "yeast fitness (ln)": -0.237}, {"variant": "U2G G6A C27U A43C C66A A70G", "yeast fitness (ln)": -0.195}, {"variant": "G1A G6U C46U A69G A70G C71U", "yeast fitness (ln)": -0.216}, {"variant": "G1A U2C G6A A70U C71U", "yeast fitness (ln)": -0.126}, {"variant": "G1A G6A C66U A69G A70G", "yeast fitness (ln)": -0.235}]}]}
